Assay results as given in ChEMBL document CHEMBL2176992, “Synthesis and structure-activity relationship of (E)-phenoxyacrylic amide derivatives as hypoxia-inducible factor (HIF) 1α inhibitors” (J Med Chem, 2012).
Converted amounts (≈) assume the structure as drawn. The source made the active and inactive calls. No cut-off for these calls is given here.

What was measured:
[1] = biological target: T1, Hypoxia-inducible factor 1-alpha (Homo sapiens, UniProt Q16665); experiment: Inhibition of HIF1alpha in human HCT116 cells under hypoxic condition after 16 hrs by dual luciferase reporter gene assay; assay type: cell-based; settings: hct-116
How it was run: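 HRE-luciferase reporter in HCT116 cells under hypoxia (1% O2, 94% N2, 5% CO2); luciferase read-out. IC50 from the mean of three experiments; LW6 positive control.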
Target sequence in this assay (Q16665 whole entry): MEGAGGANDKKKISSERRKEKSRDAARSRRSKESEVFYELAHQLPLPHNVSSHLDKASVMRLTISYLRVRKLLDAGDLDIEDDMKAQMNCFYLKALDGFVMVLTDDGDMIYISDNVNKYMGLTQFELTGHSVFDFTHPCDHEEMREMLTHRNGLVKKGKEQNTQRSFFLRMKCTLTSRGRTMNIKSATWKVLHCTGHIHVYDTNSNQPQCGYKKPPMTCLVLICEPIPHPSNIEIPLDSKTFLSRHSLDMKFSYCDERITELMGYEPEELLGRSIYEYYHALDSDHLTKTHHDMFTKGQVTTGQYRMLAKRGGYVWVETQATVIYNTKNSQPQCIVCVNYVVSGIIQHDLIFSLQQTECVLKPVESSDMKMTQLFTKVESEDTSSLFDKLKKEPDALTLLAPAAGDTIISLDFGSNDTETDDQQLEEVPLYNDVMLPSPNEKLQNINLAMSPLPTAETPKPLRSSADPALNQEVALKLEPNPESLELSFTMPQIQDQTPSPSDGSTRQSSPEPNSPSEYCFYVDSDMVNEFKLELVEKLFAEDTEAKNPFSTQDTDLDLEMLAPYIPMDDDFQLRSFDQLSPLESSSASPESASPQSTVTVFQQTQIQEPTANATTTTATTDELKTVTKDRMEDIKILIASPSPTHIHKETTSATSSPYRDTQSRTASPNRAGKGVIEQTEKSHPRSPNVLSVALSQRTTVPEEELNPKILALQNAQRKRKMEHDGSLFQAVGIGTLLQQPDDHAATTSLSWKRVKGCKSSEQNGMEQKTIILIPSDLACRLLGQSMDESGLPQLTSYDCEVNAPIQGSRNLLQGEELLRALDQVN

HCT-116 [2] = experiment: Cytotoxicity against human HCT116 cells assessed as cell viability after 48 hrs by SRB assay; assay type: cell-based; settings: hct-116, 48 h
How it was run: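 Cell viability of HCT116 by sulforhodamine B assay under the hypoxic reporter-assay conditions; mean of three experiments.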

HUVEC [3] = experiment: Cytotoxicity against HUVECs assessed as growth inhibition at 0.5 to 2 uM after 48 hrs by SRB assay; assay type: cell-based; settings: human
How it was run: (§1)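 HUVEC growth inhibition measured by sulforhodamine B assay, run in parallel with the Matrigel tube-formation incubation (compound or SU11248).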

HUVEC [4] = experiment: Antiangiogenic activity in HUVECs under hypoxic condition assessed as inhibition of tube formation at 2 uM after 18 hrs; assay type: functional, cell-based; settings: Homo sapiens
How it was run: (§2)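 HUVECs seeded on wells coated with ice-cold Matrigel, incubated with compound under 1% O2 for 18 h. Tubule branches photographed; SU11248 as VEGFR-inhibitor positive control.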

HCT-116 [5] = experiment: Antimigratory activity against human HCT116 cells assessed as inhibition of cell migration after 24 hrs by wound healing assay; assay type: functional, cell-based
How it was run: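 Scratch-wound migration of HCT116 cells formed with culture inserts; cells treated with compound or SU11248 and wound closure observed over 24 h.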

[6] = Kinetic solubility of the compound in water at pH 7.4 by nephlometry; assay type: physicochemical; settings: read-out: Kinetic_solubility
How it was run: (§3)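 Kinetic aqueous solubility determined by nephelometry at pH 2, 7.4 and 9; values are the mean of three experiments.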

[7] = Kinetic solubility of the compound in water at pH 2 by nephlometry; assay type: physicochemical; settings: read-out: Kinetic_solubility; how it was run: as §3
[8] = Kinetic solubility of the compound in water at pH 9 by nephlometry; assay type: physicochemical; settings: read-out: Kinetic_solubility; how it was run: as §3
HUVEC [9] = experiment: Antiangiogenic activity in HUVECs under hypoxic condition assessed as inhibition of tube formation at 2 to 5 uM after 18 hrs; assay type: functional, cell-based; settings: Homo sapiens; how it was run: as §2
[10] = biological target: T1, Hypoxia-inducible factor 1-alpha; experiment: Inhibition of HIF1alpha in human HCT116 cells under hypoxic condition assessed as decrease in VEGF mRNA expression by RT-PCR analysis; assay type: cell-based; settings: HCT-116
How it was run: (§4)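 HCT116 cells were treated under hypoxia (1% O2, 94% N2, 5% CO2), and the 2 μM test level was named. mRNA of HIF-1α and its targets (VEGF, EPO, MMP-9) was measured by RT-PCR.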
Target sequence in this assay (Q16665 whole entry, looked up): as the sequence (Q16665 whole entry) above

[11] = biological target: T1, Hypoxia-inducible factor 1-alpha; experiment: Inhibition of HIF1alpha in human HCT116 cells under normoxic condition assessed as increase in VHL expression at 2 to 5 uM by dual luciferase reporter gene assay; assay type: cell-based; settings: HCT-116
Target sequence in this assay (Q16665 whole entry, looked up): as the sequence (Q16665 whole entry) above

[12] = biological target: T1, Hypoxia-inducible factor 1-alpha; experiment: Inhibition of HIF1alpha in human HCT116 cells under hypoxic condition at 5 uM after 12 hrs by dual luciferase reporter gene assay in absence of dipyridol; assay type: cell-based; settings: HCT-116
How it was run: (§5)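 HCT116 cells were cotransfected with pGL3-HRE-luciferase and pRL-SV40 and incubated 24 h. They were then held under hypoxia 4 h and treated with 5 μM compound for 12 h under hypoxia, with 200 μM dipyridol added where stated. Firefly luciferase was read against Renilla.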
Target sequence in this assay (Q16665 whole entry, looked up): as the sequence (Q16665 whole entry) above

[13] = biological target: T1, Hypoxia-inducible factor 1-alpha; experiment: Inhibition of HIF1alpha in human HCT116 cells under hypoxic condition assessed as decrease in MMP9 mRNA expression by RT-PCR analysis; assay type: cell-based; settings: HCT-116; how it was run: as §4
Target sequence in this assay (Q16665 whole entry, looked up): as the sequence (Q16665 whole entry) above

HCT-116 [14] = experiment: Downregulation of HIF1alpha mRNA expression in human HCT116 cells under hypoxic condition at 2 to 10 uM by RT-PCR analysis; assay type: functional, cell-based
How it was run: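 mRNA of HIF-1α and target genes measured by RT-PCR in compound-treated cells.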

HUVEC [15] = experiment: Cytotoxicity against HUVECs assessed as growth inhibition at 1 to 5 uM after 48 hrs by SRB assay; assay type: cell-based; settings: human; how it was run: as §1
[16] = biological target: T1, Hypoxia-inducible factor 1-alpha; experiment: Inhibition of HIF1alpha in human HCT116 cells under hypoxic condition assessed as decrease in EPO mRNA expression by RT-PCR analysis; assay type: cell-based; settings: HCT-116; how it was run: as §4
Target sequence in this assay (Q16665 whole entry, looked up): as the sequence (Q16665 whole entry) above

HeLa = experiment: Inhibition of HIF1alpha expression in human HeLa cells under hypoxic condition assessed as decrease in protein accumulation by Western blot analysis; assay type: functional, cell-based
How it was run: (§6)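 Cells held under hypoxia (1% O2, 94% N2, 5% CO2) with compound at various concentrations; HIF-1α protein in lysates detected by Western blot. LW6 as control; HIF-1β also probed.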

HCT-116 [17] = experiment: Inhibition of HIF1alpha expression in human HCT116 cells under hypoxic condition assessed as decrease in protein accumulation by Western blot analysis; assay type: functional, cell-based; how it was run: as §6
[18] = biological target: T1, Hypoxia-inducible factor 1-alpha; experiment: Inhibition of HIF1alpha in human HCT116 cells under hypoxic condition assessed as increase in VHL expression at 2 to 5 uM by dual luciferase reporter gene assay; assay type: cell-based; settings: HCT-116
How it was run: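 HCT116 cells were exposed to 0, 2 or 5 μM compound under hypoxia (1% O2, 94% N2, 5% CO2). They were lysed in RIPA buffer, and total lysates were examined for VHL expression.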
Target sequence in this assay (Q16665 whole entry, looked up): as the sequence (Q16665 whole entry) above

LoVo = experiment: Inhibition of HIF1alpha expression in human LoVo cells under hypoxic condition assessed as decrease in protein accumulation by Western blot analysis; assay type: functional, cell-based; how it was run: as §6
PC-3 = experiment: Inhibition of HIF1alpha expression in human PC3 cells under hypoxic condition assessed as decrease in protein accumulation by Western blot analysis; assay type: functional, cell-based; how it was run: as §6
[19] = biological target: T1, Hypoxia-inducible factor 1-alpha; experiment: Inhibition of HIF1alpha in human HCT116 cells under hypoxic condition at 5 uM after 12 hrs by dual luciferase reporter gene assay in presence of dipyridol; assay type: cell-based; settings: HCT-116; how it was run: as §5
HCT-116 [20] = experiment: Inhibition of HIF1beta expression in human HCT116 cells under hypoxic condition assessed as protein accumulation at 0.05 to 30 uM by Western blot analysis; assay type: functional, cell-based
How it was run: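 HCT116 cells under hypoxia treated with compound at various concentrations; HIF-1β protein level in lysates assessed by Western blot alongside HIF-1α.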

A549 = experiment: Inhibition of HIF1alpha expression in human A549 cells under hypoxic condition assessed as decrease in protein accumulation by Western blot analysis; assay type: functional, cell-based; how it was run: as §6
[21] = biological target: T1, Hypoxia-inducible factor 1-alpha; experiment: Inhibition of HIF1alpha in human HCT116 cells under hypoxic condition at 0.4 uM after 12 hrs by dual luciferase reporter gene assay in presence of dipyridol; assay type: cell-based; settings: HCT-116
How it was run: (§7)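 Cells cotransfected with pGL3-HRE-luciferase and pRL-SV40, incubated 24 h, then 4 h hypoxia. Then treated with compound (17-AAG 0.4 μM; test 5 μM) with or without 200 μM dipyridol for 12 h under hypoxia. Firefly luciferase normalised to Renilla.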

[22] = biological target: T1, Hypoxia-inducible factor 1-alpha; experiment: Inhibition of HIF1alpha in human HCT116 cells under hypoxic condition at 0.4 uM after 12 hrs by dual luciferase reporter gene assay in absence of dipyridol; assay type: cell-based; settings: HCT-116; how it was run: as §7

| SMILES | IC50 [1] [µM] | Activity (HCT-116 [2]) [µM] | further results |
| --- | --- | --- | --- |
| COC(=O)c1ccc(NC(=O)/C=C/Oc2ccc(C34CC5CC(CC(C5)C3)C4)cc2)cc1 | 2.17 | > 20 | – |
| O=C(/C=C/Oc1ccc(C23CC4CC(CC(C4)C2)C3)cc1)Nc1cccc(C(=O)NCc2ccco2)c1 | > 20 | > 20 | – |
| CCN(CC)CCNC(=O)c1c(C)[nH]c(/C=C2\C(=O)Nc3ccc(F)cc32)c1C [SUNITINIB] | – | – | Activity (HUVEC [3]): Non-toxic; inhibition (HUVEC [4]): Active; inhibition (HCT-116 [5]): Active |
| COC(=O)c1cccc(NC(=O)COc2ccc(C34CC5CC(CC(C5)C3)C4)cc2)c1 | 5.03 | > 20 | – |
| COC(=O)c1cccc(NC(=O)/C=C/Oc2ccc(C(C)(C)CC(C)(C)C)cc2)c1 | 1.04 | > 20 | – |
| O=C(/C=C/Oc1ccc(C23CC4CC(CC(C4)C2)C3)cc1)Nc1cccc(C(=O)NCCN2CCOCC2)c1 | 1.07 | > 20 | – |
| COCCOC(=O)c1cccc(NC(=O)/C=C/Oc2ccc(C34CC5CC(CC(C5)C3)C4)cc2)c1 | 1.84 | > 20 | – |
| NC(=O)c1cccc(NC(=O)/C=C/Oc2ccc(C34CC5CC(CC(C5)C3)C4)cc2)c1 | > 20 | > 20 | – |
| COC(=O)c1cccc(NC(=O)CCOc2ccc(C34CC5CC(CC(C5)C3)C4)cc2)c1 | 2.54 | > 20 | – |
| COC(=O)c1cc(NC(=O)/C=C/Oc2ccc(C34CC5CC(CC(C5)C3)C4)cc2)ccc1O | > 20 | > 20 | – |
| CC(C)NC(=O)c1cccc(NC(=O)/C=C/Oc2ccc(C34CC5CC(CC(C5)C3)C4)cc2)c1 | > 20 | > 20 | – |
| O=C(/C=C/Oc1ccc(C23CC4CC(CC(C4)C2)C3)cc1)Nc1cccc(C(=O)O)c1 | > 20 | > 20 | – |
| COC(=O)c1cccc(NC(=O)CCCOc2ccc(C34CC5CC(CC(C5)C3)C4)cc2)c1 | 15.8 | > 20 | – |
| COC(=O)c1cccc(NC(=O)/C=C/Oc2ccc(C34CC5CC(CC(C5)C3)C4)cc2)c1 | – | > 20 | solubility kinetic [6]: 6.56 µM (≈ 2.83 µg/mL); solubility kinetic [7]: 4.25 µM (≈ 1.83 µg/mL); solubility kinetic [8]: 12.2 µM (≈ 5.27 µg/mL) |
| CCOC(=O)c1cccc(NC(=O)/C=C/Oc2ccc(C34CC5CC(CC(C5)C3)C4)cc2)c1 | 0.82 | > 20 | – |
| CN(C)CCOC(=O)c1cccc(NC(=O)/C=C/Oc2ccc(C34CC5CC(CC(C5)C3)C4)cc2)c1 | 2.62 | > 20 | – |
| O=C(/C=C/Oc1ccc(C23CC4CC(CC(C4)C2)C3)cc1)Nc1cccc(C(=O)OCCN2CCOCC2)c1 | 0.12 | > 20 | inhibition (HUVEC [9]): Active; inhibition [10]: Dose-dependent effect; inhibition [11]: Active; inhibition [12]: Active; solubility kinetic [6]: 113 µM (≈ 60 µg/mL); inhibition [13]: Dose-dependent effect; solubility kinetic [7]: 45.1 µM (≈ 23.9 µg/mL); Activity (HCT-116 [14]): inactive; solubility kinetic [8]: 61.3 µM (≈ 32.5 µg/mL); Activity (HUVEC [15]): Non-toxic; inhibition [16]: Dose-dependent effect; inhibition (HeLa): Dose-dependent effect; inhibition (HCT-116 [17]): Dose-dependent effect; inhibition [18]: Active; inhibition (LoVo): Dose-dependent effect; inhibition (PC-3): Dose-dependent effect; inhibition [19]: inactive; inhibition (HCT-116 [20]): inactive; inhibition (A549): Dose-dependent effect; inhibition (HCT-116 [5]): Active |
| O=C(/C=C/Oc1ccc(C23CC4CC(CC(C4)C2)C3)cc1)Nc1cccc(C(=O)NCCCn2ccnc2)c1 | 1.85 | > 20 | – |
| NS(=O)(=O)c1cccc(NC(=O)/C=C/Oc2ccc(C34CC5CC(CC(C5)C3)C4)cc2)c1 | 2.38 | > 20 | – |
| C=CCNC1=C2C[C@@H](C)C[C@H](OC)[C@H](O)[C@@H](C)/C=C(\C)[C@H](OC(N)=O)[C@@H](OC)/C=C\C=C(/C)C(=O)NC(=CC1=O)C2=O | – | – | inhibition [21]: Active; inhibition [22]: Active |
| COC(=O)c1cccc(NC(=O)/C=C/Oc2ccc(C(C)(C)C)cc2)c1 | 6.03 | > 20 | – |
| COC(=O)c1ccc(O)c(NC(=O)COc2ccc(C34CC5CC(CC(C5)C3)C4)cc2)c1 | 2.44 | > 20 | solubility kinetic [6]: 6.85 µM (≈ 2.98 µg/mL); solubility kinetic [7]: 68.2 µM (≈ 29.7 µg/mL); solubility kinetic [8]: 44.9 µM (≈ 19.6 µg/mL) |
| CS(=O)(=O)c1cccc(NC(=O)/C=C/Oc2ccc(C34CC5CC(CC(C5)C3)C4)cc2)c1 | 1.18 | > 20 | – |
| O=C(/C=C/Oc1ccc(C23CC4CC(CC(C4)C2)C3)cc1)Nc1cccc(C(=O)NCCc2ccncc2)c1 | 1.34 | > 20 | – |
| O=C(/C=C/Oc1ccc(C23CC4CC(CC(C4)C2)C3)cc1)Nc1cccc(C(=O)OCCN2CCCC2)c1 | 1.35 | > 20 | – |
| COC(=O)c1cccc(NC(=O)/C=C/Oc2ccc(C34CC5CC(CC(C5)C3)C4)cc2C)c1 | 4.12 | > 20 | – |
